Series [1] can be described thus: Inhibition of mouse full length GST-tagged BRAF V600E mutant-mediated Mek1 phosphorylation preincubated for 1 hr prior to substrate addition measured after 25 mins by PAGE analysis.
The nature of series [2]: Antiproliferative activity against human WM266.4 cells after 24 hrs by MTT assay. As to conditions: WM 266-4, 24 h. Type of series: functional. A digest of the protocol: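 WM266.5 (so in the source) melanoma cells in DMEM/10% FBS, 37 °C, 5% CO2; seeded 1000 cells/well and left 24 h to reattach. DMSO stocks (20 mM) serially diluted in medium to final 100 µM–0.005 µM. Exposure 24 h at 37 °C. Viability by MTT reduction, absorbance at 590 nm; GI50 calculated.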

Series [3] is described as follows: Acute oral toxicity in po dosed rat after 14 days. Particulars: in vivo. Type of series: organism-based. A digest of the protocol: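 Single 5000 mg/kg dose given by oral gavage to ten healthy rats. Mortality, gross toxicity signs and behavioural changes were checked at least once daily for 14 days. Body weights were taken before dosing and on days 7 and 14.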

From ChEMBL document CHEMBL2034910, “Synthesis, biological evaluation and 3D-QSAR studies of novel 4,5-dihydro-1H-pyrazole niacinamide derivatives as BRAF inhibitors” (Bioorg Med Chem, 2012) come the findings set out here.

One may read the IC50 as the midpoint of a concentration-inhibition curve. As a reminder, the pIC50 is the IC50 on a negative log10 scale, so that one unit is a factor of ten. A high value points to a small IC50. One may read the GI50 as the concentration that inhibits growth by half. With `O=C(c1ccc(Cl)nc1)N1N=C(c2ccc(Cl)cc2)CC1c1ccc(Br)cc1` (stereo not drawn), in series [1], the 50% inhibitory concentration (IC50) worked out at 7.34 µM and the negative-log IC50 (pIC50) was 5.134. In series [2], this compound registered a 50% growth inhibitory concentration (GI50) of 9.87 µM.

In series [1], `COc1ccc(C2=NN(C(=O)c3ccc(Cl)nc3)C(c3ccc(OCc4ccccc4)cc3)C2)cc1` (stereo not drawn) displayed an IC50 of 6.78 µM and a pIC50 of 5.369. In series [2], this compound showed a 50% growth inhibitory concentration (GI50) of 10.6 µM.

With `COc1ccc(C2=NN(C(=O)c3cncc(Br)c3)C(c3ccc(Br)cc3)C2)cc1` (stereo not drawn), in series [1], the 50% inhibitory concentration (IC50) amounted to 3.51 µM and the negative logarithm of the IC50 (pIC50) came to 5.455. Further, the 50% growth inhibitory concentration (GI50) in series [2] stood at 5.63 µM.

With `COc1ccc(C2=NN(C(=O)c3cccnc3Cl)C(c3ccc(OC)cc3)C2)cc1` (stereo not drawn), in series [1], the concentration for half-maximal inhibition (IC50) worked out at 6.14 µM and the negative-log IC50 (pIC50) was determined as 5.212. Moreover, the 50% growth inhibitory concentration (GI50) in series [2] worked out at 4.35 µM.

As for `CNC(=O)c1cc(Oc2ccc(NC(=O)Nc3ccc(Cl)c(C(F)(F)F)c3)cc2)ccn1` [SORAFENIB], in series [1], it took 0.06 µM to reach half-maximal inhibition (IC50). The compound also came in with a GI50 in series [2] of 8.12 µM.

In series [1], `COc1ccc(C2=NN(C(=O)c3cccnc3Cl)C(c3ccc(OCc4ccccc4)cc3)C2)cc1` (stereo not drawn) showed an IC50 of 6.49 µM and a negative logarithm of the IC50 (pIC50) of 5.188. Moreover, the GI50 in series [2] was 9.15 µM.

In series [1], `O=C(c1cncc(Br)c1)N1N=C(c2ccc(Cl)cc2)CC1c1ccc(Cl)cc1` (stereo not drawn) returned a 50% inhibitory concentration (IC50) of 4.77 µM and a negative logarithm of the IC50 (pIC50) of 5.321. In series [2], this compound displayed a GI50 of 6.09 µM.

As to `COc1ccc(C2=NN(C(=O)c3cncc(Br)c3)C(c3ccc(OC)cc3)C2)cc1` (stereo not drawn), in series [1], the 50% inhibitory concentration (IC50) worked out at 4.58 µM and the negative-log IC50 (pIC50) is 5.339. In series [2], this compound registered a GI50 of 7.56 µM.

In series [1], `COc1ccc(C2=NN(C(=O)c3ccc(C)nc3Cl)C(c3ccc(Cl)cc3)C2)cc1` (stereo not drawn) displayed an IC50 of 0.58 µM and a pIC50 of 6.237. The same compound yielded a GI50 in series [2] of 1.44 µM.

In series [1], `COc1ccc(C2=NN(C(=O)c3ccc(C)nc3Cl)C(c3ccc(Br)cc3)C2)cc1` (stereo not drawn) had an IC50 of 6.76 µM and a negative logarithm of the IC50 (pIC50) of 5.17. This compound returned a GI50 in series [2] of 8.47 µM.

With `O=C(c1cccnc1Cl)N1N=C(c2ccc(Cl)cc2)CC1c1ccc(Br)cc1` (stereo not drawn), in series [1], the IC50 was found to be 8.67 µM and the pIC50 is 5.062. The same compound came in with a GI50 in series [2] of 7.45 µM.

In series [1], `Cc1ccc(C(=O)N2N=C(c3ccc(Cl)cc3)CC2c2ccc(Cl)cc2)c(Cl)n1` (stereo not drawn) registered an IC50 of 7.77 µM and a pIC50 of 5.11. Besides, growth in series [2] was halved (GI50) at 8.87 µM.

For the compound `Cc1ccc(C(=O)N2N=C(c3ccc(Cl)cc3)CC2c2ccc(Cl)cc2)cn1` (stereo not drawn), in series [1], inhibition was half-maximal at 3.58 µM (IC50) and the pIC50 turned out to be 5.446. Also, the 50% growth inhibitory concentration (GI50) in series [2] was determined as 3.79 µM.

In series [1], `COc1ccc(C2=NN(C(=O)c3ccc(Cl)nc3)C(c3ccc(Cl)cc3)C2)cc1` (stereo not drawn) registered a concentration for half-maximal inhibition (IC50) of 0.51 µM and a negative-log IC50 (pIC50) of 6.292. In series [2], this compound yielded a concentration for 50% growth inhibition (GI50) of 1.45 µM.

For `COc1ccc(C2=NN(C(=O)c3ccc(C)nc3)C(c3ccc(OC)cc3)C2)cc1` (stereo not drawn), in series [1], inhibition was half-maximal at 3.42 µM (IC50) and the pIC50 is 5.466. The compound further yielded a 50% growth inhibitory concentration (GI50) in series [2] of 4.93 µM.

As to `Cc1ccc(C(=O)N2N=C(c3ccc(Cl)cc3)CC2c2ccc(Br)cc2)cn1` (stereo not drawn), in series [1], the IC50 was determined as 7.05 µM and the pIC50 is on record as 5.152. The compound also gave a 50% growth inhibitory concentration (GI50) in series [2] of 7.65 µM.

In series [1], `COc1ccc(C2=NN(C(=O)c3ccc(Cl)nc3)C(c3ccc(OC)cc3)C2)cc1` (stereo not drawn) yielded an IC50 of 7.56 µM and a pIC50 of 5.121. In series [2], the 50% growth inhibitory concentration (GI50) turned out to be 6.45 µM.

In series [1], `COc1ccc(C2=NN(C(=O)c3ccc(Cl)nc3)C(c3ccc(Br)cc3)C2)cc1` (stereo not drawn) came in with an IC50 of 6.89 µM and a negative logarithm of the IC50 (pIC50) of 5.162. Further, the GI50 in series [2] worked out at 7.13 µM.

Consider `COc1ccc(C2=NN(C(=O)c3ccc(C)nc3Cl)C(c3ccc(OC)cc3)C2)cc1` (stereo not drawn), for which, in series [1], the IC50 is 5.14 µM and the negative logarithm of the IC50 (pIC50) is given as 5.289. Also, in series [2], the 50% growth inhibitory concentration (GI50) came out at 5.74 µM.

In series [1], `COc1ccc(C2=NN(C(=O)c3cccnc3Cl)C(c3ccc(Br)cc3)C2)cc1` (stereo not drawn) gave an IC50 of 5.57 µM and a pIC50 of 5.254. This compound yielded a GI50 in series [2] of 3.05 µM.

Turning to `COc1ccc(C2=NN(C(=O)c3cccnc3Cl)C(c3ccc(Cl)cc3)C2)cc1` (stereo not drawn), in series [1], the IC50 turned out to be 0.47 µM and the pIC50 was 6.328. The same compound displayed a 50% growth inhibitory concentration (GI50) in series [2] of 0.78 µM.

In series [1], `O=C(c1ccc(Cl)nc1)N1N=C(c2ccc(Cl)cc2)CC1c1ccc(OCc2ccccc2)cc1` (stereo not drawn) came in with an IC50 of 16.4 µM and a negative logarithm of the IC50 (pIC50) of 4.784. In series [2], this compound had a concentration for 50% growth inhibition (GI50) of 13.2 µM.

Take `COc1ccc(C2=NN(C(=O)c3cncc(Br)c3)C(c3ccc(OCc4ccccc4)cc3)C2)cc1` (stereo not drawn): in series [1], the half-maximal inhibitory concentration (IC50) is 4.27 µM and the pIC50 worked out at 5.272. In addition, the GI50 in series [2] was found to be 6.24 µM.

In the case of `Cc1ccc(C(=O)N2N=C(c3ccc(Cl)cc3)CC2c2ccc(Br)cc2)c(Cl)n1` (stereo not drawn), in series [1], the concentration for half-maximal inhibition (IC50) was found to be 7.35 µM and the negative-log IC50 (pIC50) is reported as 5.134. For the same compound, the GI50 in series [2] came out at 10.8 µM.

Turning to `O=C(c1cccnc1Cl)N1N=C(c2ccc(Cl)cc2)CC1c1ccc(OCc2ccccc2)cc1` (stereo not drawn), in series [1], the concentration for half-maximal inhibition (IC50) stood at 4.42 µM and the negative logarithm of the IC50 (pIC50) came out at 5.355. In series [2], this compound came in with a GI50 of 7.71 µM.

In the case of `COc1ccc(C2=NN(C(=O)c3ccc(C)nc3Cl)C(c3ccc(OCc4ccccc4)cc3)C2)cc1` (stereo not drawn), in series [1], the concentration for half-maximal inhibition (IC50) was found to be 3.01 µM and the negative-log IC50 (pIC50) was 5.521. In series [2], the GI50 stood at 10.5 µM.

In series [1], `COc1ccc(C2=NN(C(=O)c3ccc(C)nc3)C(c3ccc(Br)cc3)C2)cc1` (stereo not drawn) yielded a half-maximal inhibitory concentration (IC50) of 4.23 µM and a pIC50 of 5.373. In series [2], this compound yielded a concentration for 50% growth inhibition (GI50) of 4.28 µM.

In series [1], `O=C(c1cncc(Br)c1)N1N=C(c2ccc(Cl)cc2)CC1c1ccc(Br)cc1` (stereo not drawn) returned an IC50 of 7.82 µM and a negative logarithm of the IC50 (pIC50) of 5.107. Further, the 50% growth inhibitory concentration (GI50) in series [2] came to 8.01 µM.

Consider `O=C(c1ccc(Cl)nc1)N1N=C(c2ccc(Cl)cc2)CC1c1ccc(Cl)cc1` (stereo not drawn), for which, in series [1], the IC50 stood at 7.16 µM and the pIC50 was determined as 5.145. In series [2], this compound registered a GI50 of 9.89 µM.

In series [1], `Cc1ccc(C(=O)N2N=C(c3ccc(Cl)cc3)CC2c2ccc(OCc3ccccc3)cc2)cn1` (stereo not drawn) yielded an IC50 of 7.02 µM and a negative-log IC50 (pIC50) of 5.154. Besides, the concentration for 50% growth inhibition (GI50) in series [2] is 9.2 µM.

Usually LD50 stands for the dose expected to kill half of the subjects tested. A higher LD50 goes with lower toxicity. In series [1], `COc1ccc(C2=NN(C(=O)c3ccc(C)nc3)C(c3ccc(Cl)cc3)C2)cc1` (stereo not drawn) displayed a concentration for half-maximal inhibition (IC50) of 0.2 µM and a pIC50 of 6.796. This compound showed a GI50 in series [2] of 0.89 µM. The same compound registered a 50% lethal dose (LD50) at 336 h in series [3] of over 5000 mg/kg.

In series [1], `COc1ccc(C2=NN(C(=O)c3cncc(Br)c3)C(c3ccc(Cl)cc3)C2)cc1` (stereo not drawn) came in with an IC50 of 0.38 µM and a pIC50 of 6.42. In series [2], this compound gave a concentration for 50% growth inhibition (GI50) of 1.29 µM.

As for `COc1ccc(C2=NN(C(=O)c3ccc(C)nc3)C(c3ccc(OCc4ccccc4)cc3)C2)cc1` (stereo not drawn), in series [1], the IC50 came to 1.63 µM and the negative-log IC50 (pIC50) came out at 5.788. The GI50 in series [2] was 7.95 µM.

Regarding `O=C(c1cccnc1Cl)N1N=C(c2ccc(Cl)cc2)CC1c1ccc(Cl)cc1` (stereo not drawn), in series [1], the IC50 is 2.12 µM and the pIC50 amounted to 5.672. Besides, the GI50 in series [2] turned out to be 3.58 µM.

Regarding `O=C(c1cncc(Br)c1)N1N=C(c2ccc(Cl)cc2)CC1c1ccc(OCc2ccccc2)cc1` (stereo not drawn), in series [1], the IC50 stood at 7.61 µM and the negative logarithm of the IC50 (pIC50) is 5.119. This compound also displayed a GI50 in series [2] of 8.13 µM.

In series [1], `Cc1ccc(C(=O)N2N=C(c3ccc(Cl)cc3)CC2c2ccc(OCc3ccccc3)cc2)c(Cl)n1` (stereo not drawn) showed an IC50 of 12.9 µM and a negative logarithm of the IC50 (pIC50) of 4.89. For the same compound, the GI50 in series [2] worked out at 11.4 µM.
